From ChEMBL document CHEMBL1122115, “Antimalarials. 13. 5-Alkoxy analogues of 4-methylprimaquine” (1982)

How the values were obtained:
Assay type in all cases: functional
Mus musculus [1] = test: Antimalarial activity against Plasmodium berghei in mice (Mus musculus) at 640 mg/kg dose administered subcutaneously; toxic; conditions: route subcutaneous
How it was run: (§1)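 Primary mouse screen: groups of five mice infected with a lethal dose of P. berghei 3 days before drug administration. Drug given subcutaneously, routinely in sesame or peanut oil. Mean survival time compared with infected untreated controls; extension in survival time (ΔMST) taken as antimalarial activity.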

Mus musculus [2] = test: Antimalarial activity against Plasmodium berghei in mice (Mus musculus) at 10 mg/kg dose administered subcutaneously; active; conditions: route subcutaneous; how it was run: as §1
Mus musculus [3] = test: Antimalarial activity against Plasmodium berghei in mice (Mus musculus) at 20 mg/kg dose administered subcutaneously; active; conditions: route subcutaneous; how it was run: as §1
Plasmodium cynomolgi [4] = test: Radio curative antimalarial activity against Plasmodium cynomolgi in rhesus monkey at 0.75 mg/kg (base/day) peroral dose; cured 0 of 3; conditions: route oral
Plasmodium cynomolgi [5] = test: Radio curative antimalarial activity against Plasmodium cynomolgi in rhesus monkey at 0.25 mg/kg (base/day) peroral dose; cured 0 of 3; conditions: route oral
Mus musculus [6] = test: Antimalarial activity against Plasmodium berghei in mice (Mus musculus) at 40 mg/kg dose administered subcutaneously; toxic; conditions: route subcutaneous; how it was run: as §1
Mus musculus [7] = test: Antimalarial activity against Plasmodium berghei in mice (Mus musculus) at 160 mg/kg dose administered subcutaneously; toxic; conditions: route subcutaneous; how it was run: as §1
Mus musculus [8] = test: Antimalarial activity against Plasmodium berghei in mice (Mus musculus) at 5 mg/kg dose administered subcutaneously; active; conditions: route subcutaneous; how it was run: as §1
Mus musculus [9] = test: Antimalarial activity against Plasmodium berghei in mice (Mus musculus) at 40 mg/kg dose administered subcutaneously; conditions: route subcutaneous; how it was run: as §1
Mus musculus [10] = test: Antimalarial activity against Plasmodium berghei in mice (Mus musculus) at 320 mg/kg dose administered subcutaneously; active/3 toxic; conditions: route subcutaneous; how it was run: as §1
Mus musculus [11] = test: Antimalarial activity against Plasmodium berghei in mice (Mus musculus) at 80 mg/kg dose administered subcutaneously; conditions: route subcutaneous; how it was run: as §1
Mus musculus [12] = test: Antimalarial activity against Plasmodium berghei in mice (Mus musculus) at 160 mg/kg dose administered subcutaneously; active; conditions: route subcutaneous; how it was run: as §1
Plasmodium cynomolgi [13] = test: Radio curative antimalarial activity against Plasmodium cynomolgi in rhesus monkey at 0.75 mg/kg (base/day) peroral dose; cured 0 of 2; conditions: route oral
Mus musculus [14] = test: Antimalarial activity against Plasmodium berghei in mice (Mus musculus) at 20 mg/kg dose administered subcutaneously; conditions: route subcutaneous; how it was run: as §1
Plasmodium cynomolgi [15] = test: Radio curative antimalarial activity against Plasmodium cynomolgi in rhesus monkey at 0.25 mg/kg (base/day) peroral dose; cured 0 of 2; conditions: route oral
Mus musculus [16] = test: Antimalarial activity against Plasmodium berghei in mice (Mus musculus) at 640 mg/kg dose administered subcutaneously; conditions: route subcutaneous; how it was run: as §1
Mus musculus [17] = test: Antimalarial activity against Plasmodium berghei in mice (Mus musculus) at 160 mg/kg dose administered subcutaneously; conditions: route subcutaneous; how it was run: as §1
Mus musculus [18] = test: Antimalarial activity against Plasmodium berghei in mice (Mus musculus) at 320 mg/kg dose administered subcutaneously; toxic; conditions: route subcutaneous; how it was run: as §1
Plasmodium cynomolgi [19] = test: Radio curative antimalarial activity against Plasmodium cynomolgi in rhesus monkey at 0.5 mg/kg (base/day) peroral dose; cured 10 of 12; conditions: route oral
Plasmodium cynomolgi [20] = test: Radio curative antimalarial activity against Plasmodium cynomolgi in rhesus monkey at 0.75 mg/kg (base/day) peroral dose; cured 4 of 4; conditions: route oral
Mus musculus [21] = test: Antimalarial activity against Plasmodium berghei in mice (Mus musculus) at 80 mg/kg dose administered subcutaneously; active; conditions: route subcutaneous; how it was run: as §1
Plasmodium cynomolgi [22] = test: Radio curative antimalarial activity against Plasmodium cynomolgi in rhesus monkey at 0.25 mg/kg (base/day) peroral dose; cured 1 of 4; conditions: route oral
Mus musculus [23] = test: Antimalarial activity against Plasmodium berghei in mice (Mus musculus) at 20 mg/kg dose administered subcutaneously; cure and active at 1.25 mg/kg; how it was run: as §1
Plasmodium cynomolgi [24] = test: Radio curative antimalarial activity against Plasmodium cynomolgi in rhesus monkey at 0.75 mg/kg (base/day) peroral dose; cured 3 of 3; conditions: route oral
Mus musculus [25] = test: Antimalarial activity against Plasmodium berghei in mice (Mus musculus) at 40 mg/kg dose administered subcutaneously; cure/1 toxic; conditions: route subcutaneous; how it was run: as §1
Mus musculus [26] = test: Antimalarial activity against Plasmodium berghei in mice (Mus musculus) at 40 mg/kg dose administered subcutaneously; active/1 toxic; conditions: route subcutaneous; how it was run: as §1
Mus musculus [27] = test: Antimalarial activity against Plasmodium berghei in mice (Mus musculus) at 20 mg/kg dose administered subcutaneously; active/1 toxic; conditions: route subcutaneous; how it was run: as §1
Plasmodium cynomolgi [28] = test: Radio curative antimalarial activity against Plasmodium cynomolgi in rhesus monkey at 0.25 mg/kg (base/day) peroral dose; cured 2 of 2; conditions: route oral

In the case of Cc1ccnc2c(NC(C)CCCN)cc3c(c12)OCCO3 (centres undefined), the “Delta MST” value (Mus musculus [1]) is reported as 5 days, the “Delta MST” value (Mus musculus [2]) is reported as 8.3 days and the “Delta MST” value (Mus musculus [3]) is reported as 11.1 days. It also gave a Cured animals (Plasmodium cynomolgi [4]) of 0, a Cured animals (Plasmodium cynomolgi [5]) of 0 and a number of mice died of toxicity (Mus musculus [6]) of 5 mice. The “Delta MST” value (Mus musculus [7]) was 5 days and the “Delta MST” value (Mus musculus [8]) was 6.7 days.
In the case of COc1cc(NCCCC(C)N)c2ncccc2c1OC (centres undefined), the “Delta MST” value (Mus musculus [1]) is reported as 5 days, the “Delta MST” value (Mus musculus [9]) is reported as 3.1 days and the “Delta MST” value (Mus musculus [10]) is reported as 9.9 days. For the same compound, the “Delta MST” value (Mus musculus [11]) was 5.1 days, the “Delta MST” value (Mus musculus [12]) was 7.3 days and the Cured animals (Plasmodium cynomolgi [13]) was 0. The “Delta MST” value (Mus musculus [14]) was 1.3 days and the Cured animals (Plasmodium cynomolgi [15]) was 0.
In the case of Cc1ccnc2c(NC(C)CCCN)cc3c(c12)OCO3 (centres undefined), the “Delta MST” value (Mus musculus [16]) is reported as 0.3 days, the “Delta MST” value (Mus musculus [9]) is reported as 0.1 days and the “Delta MST” value (Mus musculus [17]) is reported as 0.1 days.
COc1cc(NC(C)CCCN)c2ncccc2c1 (centres undefined) [PRIMAQUINE] was tested, and the “Delta MST” value (Mus musculus [1]) was 5 days, the “Delta MST” value (Mus musculus [9]) was 5 days and the “Delta MST” value (Mus musculus [18]) was 5 days. It also gave a Cured animals (Plasmodium cynomolgi [19]) of 10, a Cured animals (Plasmodium cynomolgi [20]) of 4 and a Cured animals (Plasmodium cynomolgi [15]) of 0. The “Delta MST” value (Mus musculus [21]) was 9.4 days and the “Delta MST” value (Mus musculus [7]) was 2 days.
With CCC(CCCN)Nc1cc2c(c3c(C)ccnc13)OCO2 (centres undefined) the “Delta MST” value (Mus musculus [16]) was 0.9 days, the “Delta MST” value (Mus musculus [9]) was 0.5 days and the “Delta MST” value (Mus musculus [17]) was 0.5 days. The Cured animals (Plasmodium cynomolgi [4]) was 0 and the Cured animals (Plasmodium cynomolgi [5]) was 0.
For COc1cc(NC(C)CCCCN)c2nccc(C)c2c1OC (centres undefined), the “Delta MST” value (Mus musculus [1]) was 5 days, the Cured animals (Plasmodium cynomolgi [22]) was 1 and the “Delta MST” value (Mus musculus [23]) was 3 days. The Cured animals (Plasmodium cynomolgi [24]) was 3, the number of mice cured (Mus musculus [25]) was 1 mice and the “Delta MST” value (Mus musculus [7]) was 5 days.
In the case of COc1cc(NCCCCC(C)N)c2nccc(C)c2c1OC (centres undefined), the “Delta MST” value (Mus musculus [1]) is reported as 5 days, the “Delta MST” value (Mus musculus [26]) is reported as 8.7 days and the “Delta MST” value (Mus musculus [27]) is reported as 7.5 days. For the same compound, the Cured animals (Plasmodium cynomolgi [28]) was 2, the Cured animals (Plasmodium cynomolgi [24]) was 3 and the “Delta MST” value (Mus musculus [7]) was 5 days.
